Screening results: PubChem BioAssay, several laboratories
The list is not random: actives were taken first. Their share in the collection is about 3.8%.
CSC inhib = blocks cancer stem cells; cancer stem cell-like cells viability, luminescence; inhibition, % at 7.5 µM; 300,000 tested, 1.1% active; in the data active = inhibition above about 75%; inconclusive = no clear call, values can overlap the other calls; tested in HMLE shEcad cells
ANO1 activ = mouse TMEM16A channel activation, primary screen. B-score at 10 µM. HEK293 TMEM16A/YFP-H148Q/I152L, iodide quench fluorescence; stronger effect = lower value. 340,000 tested, 0.3% active. Q8BHY3;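 active = fluorescence-ratio B-score plate-corrected deviation score at least 3 library SD below zero, with starting fluorescence score within 5 deviations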;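 note: channel opened by trigger with iodide after compound preincubation; score built on the fluorescence ratio of max minus min over baseline; more negative score means more quench and so TMEM16A activation or potentiation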
Beta apoptosis = beta cell apoptosis inhibition; protection from apoptosis, % (no concentration beside the values); 300,000 tested, 0.8% active; INS-1E cytokine-induced death, ATP luminescence, 48 h; percent of positive-control rescue, neutral wells zero;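 active = Every replicate reaches about 75%, or at least half do and their mean reaches it too, limit read from the data; inconclusive = At least half of replicates reach the limit but their mean does not; inactive = Under half of replicates reach the limit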;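 note: 0% = cytokine-treated negative control wells and 100% = positive control rescue; higher means more ATP so stronger rescue from cytokine killing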
TMEM16A inh = blocks the mouse calcium-activated chloride channel TMEM16A | Q8BHY3 | HEK293 TMEM16A/YFP iodide influx fluorescence, ionomycin | normalized B-score (activity score, 25-100; higher = stronger inhibition) at 10 µM | 310,000 tested, 1.2% active;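 active = ratio plate-corrected score three or more library SD toward inhibition, starting fluorescence score within five deviations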;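 note: score derived from kinetic fluorescence span divided by baseline fluorescence per well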
MC4R antagonist = blocks human MC4R cAMP signaling | P32245 | inhibition, % at 6.5 µM | MC4R-expressing cells, MTII-stimulated cAMP, LANCE TR-FRET | 360,000 tested, 0.48% active;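 active = inhibition above its plate's cutoff, the mean of tested wells on that plate plus 3 SD, cut at about 29% in these data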;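 note: 0% = Melanotan II alone and 100% = Melanotan II plus saturating MCL0020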
Target sequence (P32245 whole entry, looked up): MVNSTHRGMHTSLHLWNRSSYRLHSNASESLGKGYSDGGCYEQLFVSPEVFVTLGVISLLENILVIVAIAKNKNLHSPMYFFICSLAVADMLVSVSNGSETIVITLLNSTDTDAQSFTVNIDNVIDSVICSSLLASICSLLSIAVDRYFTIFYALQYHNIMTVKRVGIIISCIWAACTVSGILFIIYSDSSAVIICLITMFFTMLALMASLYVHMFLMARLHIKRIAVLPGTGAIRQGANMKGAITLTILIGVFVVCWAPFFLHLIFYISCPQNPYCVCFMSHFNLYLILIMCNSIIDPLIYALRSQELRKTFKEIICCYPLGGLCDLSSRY
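Material – human MC4R-expressing U2OS cells · Repeats – no replicates · Detection – TR-FRET with Eu-cAMP and labeled anti-cAMP, 671 nm · Times – compound 30 min, challenge 1 h, detection 1 h · Compound – single nominal compound dose of 6.5 µM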
MC4R barr agon = agonists of human melanocortin 4 receptor (MC4R) beta-arrestin; P32245; U2OS MC4R beta-arrestin complementation, luminescence; percent of melanotan II response, DMSO zero; activation, % at 8.9 µM; 360,000 tested, 0.98% active;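 active = activation above a per-plate cutoff, the mean activation of sample wells on that plate plus 3 SD, cut at about 8% in these data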
* marks the source's active call; other numbers are inactive results; i = inactive; ? = inconclusive; . = not tested or not shown.

SMILES	CSC inhib	ANO1 activ	Beta apoptosis	TMEM16A inh	MC4R antagonist	MC4R barr agon
CCOC(=O)[C@@H](C)N(Cc1ccc(OC)cc1)S(=O)(=O)N(Cc1ccccc1)[C@H](C(=O)OC)C(C)C	-1	i	17	.	6	-1
O=S(=O)(NC1CCCCC1N1CCN(c2ccccc2F)CC1)c1ccc(Cl)cc1 (stereo unspecified)	17	-40*	24	i	17	7
O=C(NCCN1CCN(c2cccc(Cl)c2)CC1)Nc1ccccc1	8	i	-4	i	14	1
Cn1c(Sc2ccccc2Cl)c(C=O)c2ccccc21	16	i	-3	100*	5	0
CC(=O)NC(CC(=O)NC(C)c1ccc(Cl)cc1Cl)c1ccccc1 (stereo unspecified)	3	-32*	3	i	9	0
COc1ccc(NC(=O)Nc2ccc3c(c2)CC(=O)N([C@H](C)CO)C[C@H](C)[C@H](CN(C)Cc2ccc(C(=O)O)cc2)O3)cc1	-5	i	8	.	-10	1
C[C@H](C[C@H](O)[C@H]1OC1(C)C)C1=C2C[C@H](O)C3[C@@]4(C)CCC(=O)C(C)(C)C4CC[C@]3(C)[C@@]2(C)CC1 (stereo partly specified)	26	i	22	.	8	8
COc1cccc(OC)c1C(=O)OCC(=O)NCC1CCCCC1	.	.	.	.	8	0
Cc1ccc(C(C)C)c(OCC(=O)Nc2ccc(N3CCOCC3)cc2N2CCOCC2)c1	.	i	.	.	11	-4
Cn1c(=O)[nH]c(=O)c2c1nc(SCc1ccccc1Cl)n2CC(N)=O	-16	i	.	i	17	-1
CCOc1ccccc1N(C(=O)Nc1ccc(Cl)cc1)C1=NCCS1	84*	i	3	i	12	-2
CCCCCC(=O)Nc1ccc(S(=O)(=O)NC2=NCCCCC2)cc1	-12	i	3	.	8	-1
COc1ccc(-c2csc(NC(=O)CSc3nc(C)cs3)n2)cc1	-8	i	-6	i	4	2
Cc1c(C)c2ccc(OC(C)C(=O)NCc3ccccn3)cc2oc1=O (stereo unspecified)	-14	i	8	i	11	-3
FC(F)(F)c1cccc(N2CCN(C(=S)NCC3CCCO3)CC2)c1 (stereo unspecified)	-14	i	4	25*	2	0
Cc1cc(Cl)ccc1OC(C)C(=O)Nc1ccc(S(=O)(=O)N2CCOCC2)cc1 (stereo unspecified)	14	i	-6	i	5	0
CC(=O)NC(c1ccc(Cl)cc1Cl)c1ccc2cccnc2c1O (stereo unspecified)	-18	i	-6	i	-2	-1
C[C@H](CO)N1C[C@H](C)[C@H](CN(C)Cc2ccc(-c3ccccc3)cc2)Oc2ccc(NS(=O)(=O)c3ccccc3)cc2CC1=O	97*	i	-5	.	13	1
O=C(Nc1cccc(Cl)c1)c1csc(-c2ccccc2)n1	10	i	-3	i	1	2
COc1ccc(C(=O)c2coc3ccc(O)cc23)cc1	10	i	0	i	13	-2
COc1ccc(/C=C/C(=O)NC(=S)Nc2ccccc2)cc1OC	12	i	5	i	16	9.1*
Cc1ccc(/C=C/C(=O)c2ccc([N+](=O)[O-])o2)cc1	35	.	109*	i	.	.
O=C1/C(=C/c2ccc(N3CCOCC3)o2)SC(=Nc2ccccc2)N1CCc1c[nH]c2ccccc12	85*	i	101*	i	4	5
CCN1/C(=C/c2ccc3cc(C)ccc3[n+]2CC)Sc2ccccc21	102*	i	115*	i	-34	0
Cc1ccc(CC2(C)C(=O)Nc3c(Cl)ccc(Cl)c32)cc1 (stereo unspecified)	.	.	.	.	0	1
SMILES	CSC inhib	ANO1 activ	Beta apoptosis	TMEM16A inh	MC4R antagonist	MC4R barr agon
CNC(=O)C[C@H]1C(=O)N(Cc2ccccc2)C[C@@H]1Cc1ccccc1	.	.	.	.	7	-1
O=C(Cc1ccc([N+](=O)[O-])cc1)N/N=C/c1ccc([N+](=O)[O-])o1	-16	i	97*	i	-2	-5
O=C(Nc1ccc(OCc2ccccc2)cc1)c1cccs1	80*	i	5	i	1	2
CCc1ccc(NC(=O)CSc2nc3cc(C(=O)OC)ccc3c(=O)n2Cc2ccco2)cc1	0	i	9	i	1	-1
CCOC(=O)c1c(NC(C)=O)sc2c(OCC(O)CNC(C)(C)C)c(Br)ccc12 (stereo unspecified)	23	-7.1*	12	i	9	3
O=C(O)c1cc(-c2ccc(-c3c(-c4ccc5c(c4)OCO5)noc3-c3ccsc3)cc2)nc2ccccc12	37	i	.	100*	-6	-2
C#CCOCCOCCOCCNc1nc(N2CCN(C(=O)CCCCCCCCCCNC(=O)[C@@H](CCSC)n3cc(CCO)nn3)CC2)nc(N2CCN(C(=O)CCCCCCCCCCNC(=O)[C@H]([C@@H](C)CC)n3cc(CCCCN=C(N)N)nn3)CC2)n1	-18	-23*	37	i	41*	2
CCc1cc(=O)oc2cc(C)cc(OC(C)C(=O)NCc3cccnc3)c12 (stereo unspecified)	5	i	-2	i	9	-3
CCOc1ccc(NS(=O)(=O)c2ccc(C(=O)N3CCCC(C)C3)cc2)cc1 (stereo unspecified)	-11	i	.	100*	8	-4
COc1ccc(CNC(=O)c2cn(Cc3ccccc3F)c(=O)s2)cc1	.	.	.	.	10	-1
O=C(CCCSc1nnc(SCCCC(=O)c2ccc(F)cc2)s1)c1ccc(F)cc1	5	i	4	25*	10	2
Cc1noc(C)c1CSCC(=O)OCC(=O)Nc1ccc(OC(F)(F)F)cc1	.	.	.	.	-1	1
CC(NCC(O)COc1ccc2ccccc2c1)c1ccccc1 (stereo unspecified)	22	i	4	i	-7	4
CC(=O)Nc1ccc(NC(=O)CSc2ccc(-c3ccc(-n4ccnc4)cc3)nn2)cc1	4	i	.	i	8	1
O=C(Nc1ccccc1)N1CCCC(c2nc(-c3ccc(F)cc3)no2)C1 (stereo unspecified)	7	i	-6	i	11	1
CCCC(=O)NC(c1ccc(C)cc1)c1ccc2cccnc2c1O (stereo unspecified)	110*	i	112*	i	5	-3
Cn1cc([N+](=O)[O-])c(C(=O)Nc2ccc(C3CCCCC3)cc2)n1	117*	i	-15	i	0	0
CC(C)(C)N1CC(C(=O)Nc2ccc(C(N)=O)cc2)CC1=O (stereo unspecified)	.	.	.	.	9	-1
CC(C)CSc1nnc2c(n1)[nH]c1ccccc12	2	i	-1	i	3	0
CS(=O)(=O)c1ccccc1C(=O)Nc1cc(Cl)ccc1-n1cncn1	-6	i	1	i	4	-2
COC(=O)c1ccccc1S(=O)(=O)N1CCC(C(=O)NCc2ccccn2)CC1	.	.	.	.	-4	-2
COc1ccc(-c2cc([C@H]3[C@H]4C=CC[C@@H](C)[C@@H]4C(=O)N3Cc3ccccc3)ccc2F)cc1	77*	i	1	i	-1	-1
Cn1cccc1/C=N/NC(=O)Cc1cccs1	3	i	105*	i	-2	-1
O=C(c1ccc2c3n(nc2c1)-c1ccccc1CO3)N1CCOCC1	98*	i	.	i	13	-1
OC[C@@H]1CN(Cc2cccc(C(F)(F)F)c2)C[C@H](n2cnc3c(NCc4ccco4)ncnc32)O1	.	.	.	.	-2	-1
O=C(CN1c2cccc3cccc(c23)S1(=O)=O)Nc1ccccc1Br	-9	i	-1	.	2	1
